This note sets out measurements from ChEMBL document CHEMBL2016538, “Synthesis and evaluation of C-11, F-18 and I-125 small molecule radioligands for detecting oxytocin receptors” (Bioorg Med Chem, 2012).

The source made the active and inactive calls. The calls are words filed in the database; no cut-off is given here.

Data set [1] has as its system Brain. The experiment in a line: Drug uptake in Sprague-Dawley rat brain at 277 uCi, iv after 45 mins by PET imaging. In kind it is ADME, organism-based. Particulars: in vivo, 0.75 h. In outline:
(§1)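 Female Sprague–Dawley rats got estradiol benzoate 10–12 μg sc in sesame oil daily for 3 days to up-regulate OTR. They were anesthetised with ketamine/xylazine 100/10 mg/kg ip, and 200–300 μCi radioligand was injected via tail vein catheter. MicroPET brain scans began at injection (90 min 18F, 45 min 11C) after a 7 min Co-57 transmission scan. Frames were summed and whole-brain time-activity curves plotted.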

Data set [2] addresses Vasopressin V1a receptor (Microtus ochrogaster, UniProt Q9WTV9). The experiment in a line: Displacement of [125I]-LVA from prairie vole vasopressin V1A receptor after 72 hrs. The method, boiled down:
(§2)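 Prairie vole brain cryosections (20 μm, PFC through NAcc and VP) were thawed, dipped in 0.1% paraformaldehyde in PBS pH 7.4 and rinsed in 50 mM Tris pH 7.4. They were incubated 1 h with 50 pM 125I-LVA plus competitor at 0 or 10−10 to 10−5 M, then washed in Tris/2% MgCl2 pH 7.4. Film exposure was 72 h against 125I standards. Ki came from competition curves; sections from six animals.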

A short description of data set [3]: Octanol-water partition coefficient, log P of the compound at 5 to 10 uCi at pH 7.4 after 3 mins. The format is physicochemical. The method, boiled down: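 About 5–10 μCi radioligand was shaken 3 min in 5 ml 0.1 M sodium phosphate pH 7.4 and 10 ml octanol. 2 ml octanol aliquots were re-partitioned against 2 ml fresh buffer by vortexing 7 min, then centrifuged at 20,000×g for 5 min. 0.5 ml of each layer was gamma-counted, and average counts gave logP7.4.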

In data set [4] the target is Vasopressin V1a receptor (Homo sapiens, UniProt P37288). Briefly: Displacement of [3H]-AVP from human V1A receptor after […] by liquid scintillation counting.
Sequence of Vasopressin V1a receptor (Homo sapiens, UniProt P37288) (P37288 whole entry): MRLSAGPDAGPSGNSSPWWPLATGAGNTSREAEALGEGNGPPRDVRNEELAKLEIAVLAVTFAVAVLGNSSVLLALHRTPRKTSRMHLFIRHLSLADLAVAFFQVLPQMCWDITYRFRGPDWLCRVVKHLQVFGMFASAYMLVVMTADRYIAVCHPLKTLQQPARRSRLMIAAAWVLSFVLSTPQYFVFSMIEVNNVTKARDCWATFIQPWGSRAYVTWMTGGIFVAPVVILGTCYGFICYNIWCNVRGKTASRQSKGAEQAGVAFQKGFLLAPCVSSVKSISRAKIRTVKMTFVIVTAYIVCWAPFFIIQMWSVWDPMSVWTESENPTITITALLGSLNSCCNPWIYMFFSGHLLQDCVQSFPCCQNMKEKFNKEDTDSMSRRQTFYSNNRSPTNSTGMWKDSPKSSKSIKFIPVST
The next data set concerns the target T1, Oxytocin receptor (Homo sapiens, UniProt P30559).
T1 sequence (P30559 whole entry): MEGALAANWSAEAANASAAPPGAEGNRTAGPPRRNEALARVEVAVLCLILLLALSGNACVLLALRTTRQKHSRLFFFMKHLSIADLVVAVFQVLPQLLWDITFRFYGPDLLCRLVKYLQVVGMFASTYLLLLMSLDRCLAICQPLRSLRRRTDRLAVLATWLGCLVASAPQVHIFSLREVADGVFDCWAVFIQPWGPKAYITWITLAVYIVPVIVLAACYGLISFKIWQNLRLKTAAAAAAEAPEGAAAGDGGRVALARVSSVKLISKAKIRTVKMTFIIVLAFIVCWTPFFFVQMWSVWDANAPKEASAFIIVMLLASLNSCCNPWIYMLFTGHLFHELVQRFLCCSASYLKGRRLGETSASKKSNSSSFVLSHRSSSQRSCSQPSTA
Briefly: Displacement of [3H]oxytocin from human oxytocin receptor after […] by liquid scintillation counting.

The next data set addresses Vasopressin V2 receptor (Homo sapiens, UniProt P30518). Briefly: Displacement of [3H]-AVP from human vasopressin V2 receptor after […] by liquid scintillation counting. A general note: In a radioligand displacement assay an active substance lowers the binding of a labelled ligand.
The subject of data set [5] is Thyroid gland. The experiment in a line: Drug uptake in iv dosed Sprague-Dawley rat thyroid assessed as per organ after 120 mins. Particulars: in vivo, 2 h. In kind it is ADME, organism-based. The method, boiled down: (§3)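 Female Sprague–Dawley rats (180–200 g), fed ad libitum, were anesthetised with im ketamine/xylazine. Radioligand was given iv via tail vein in 0.1–0.2 ml 10% ethanol/saline. Animals were killed at 15, 30, 60 or 120 min and the thyroid was counted by gamma counter with dose standards. Counts were decay-corrected and given as percent injected dose per organ; n = 4, or 3 where noted.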

Data set [6] deals with Thyroid gland. Briefly: Drug uptake in iv dosed Sprague-Dawley rat thyroid assessed as per organ after 60 mins. In kind it is ADME, organism-based. To be noted: in vivo, 1 h. The method, boiled down: as §3
The nature of data set [7]: Chemical stability of the compound in 10 % ethanol assessed as remaining radioactivity. In kind it is physicochemical.
Data set [8] concerns Thyroid gland. The experiment in a line: Drug uptake in iv dosed Sprague-Dawley rat thyroid assessed as per organ after 15 mins. In kind it is ADME, organism-based. To be noted: in vivo, 0.25 h. The method, boiled down: as §3
Data set [9] relates to Thyroid gland. The experiment in a line: Drug uptake in iv dosed Sprague-Dawley rat thyroid assessed as per organ after 30 mins. To be noted: in vivo, 0.5 h. The format is ADME, organism-based. In outline: as §3
Data set [10] concerns the target Vasopressin V1a receptor (Microtus ochrogaster) (UniProt Q9WTV9). The experiment in a line: Binding affinity to prairie vole ventral pallidum vasopressin V1A receptor by autoradiography. Particulars: tested as the 125I-labelled form. In outline: as §2
In a further data set the target is T2, Vasopressin V1b receptor (Homo sapiens, UniProt P47901).
T2 sequence (P47901 whole entry): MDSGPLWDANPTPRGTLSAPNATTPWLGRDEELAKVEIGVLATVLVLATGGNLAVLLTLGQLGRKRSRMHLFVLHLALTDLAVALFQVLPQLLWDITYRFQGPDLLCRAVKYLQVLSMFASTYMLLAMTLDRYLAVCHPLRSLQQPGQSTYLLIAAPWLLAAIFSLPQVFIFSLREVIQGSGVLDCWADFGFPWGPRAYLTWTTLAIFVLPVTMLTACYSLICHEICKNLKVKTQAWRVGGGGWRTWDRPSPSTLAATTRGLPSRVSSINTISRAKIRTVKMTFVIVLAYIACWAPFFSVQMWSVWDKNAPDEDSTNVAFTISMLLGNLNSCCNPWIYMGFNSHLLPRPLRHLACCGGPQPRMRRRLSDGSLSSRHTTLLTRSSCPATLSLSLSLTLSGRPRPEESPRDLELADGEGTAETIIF
The experiment in a line: Displacement of [3H]-AVP from human V1b receptor after […] by liquid scintillation counting.

Data set [11] relates to Brain. Briefly: Drug uptake in Sprague-Dawley rat brain at 295 uCi. iv after 5 mins by PET imaging. Particulars: in vivo. The format is ADME, organism-based. In outline: as §1

Sequence of Vasopressin V1a receptor (Microtus ochrogaster, UniProt Q9WTV9) (Q9WTV9 whole entry): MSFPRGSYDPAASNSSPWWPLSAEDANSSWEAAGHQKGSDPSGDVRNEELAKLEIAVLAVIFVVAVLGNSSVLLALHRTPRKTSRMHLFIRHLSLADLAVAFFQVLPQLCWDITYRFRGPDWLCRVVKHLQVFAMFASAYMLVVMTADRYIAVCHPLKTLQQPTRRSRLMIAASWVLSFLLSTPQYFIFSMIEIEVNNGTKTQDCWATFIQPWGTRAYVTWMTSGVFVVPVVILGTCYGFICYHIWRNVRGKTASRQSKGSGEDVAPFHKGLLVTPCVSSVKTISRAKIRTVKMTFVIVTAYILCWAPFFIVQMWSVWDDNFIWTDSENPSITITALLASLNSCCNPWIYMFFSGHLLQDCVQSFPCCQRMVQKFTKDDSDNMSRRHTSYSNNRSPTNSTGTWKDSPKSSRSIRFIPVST
Sequence of Vasopressin V2 receptor (P30518 whole entry): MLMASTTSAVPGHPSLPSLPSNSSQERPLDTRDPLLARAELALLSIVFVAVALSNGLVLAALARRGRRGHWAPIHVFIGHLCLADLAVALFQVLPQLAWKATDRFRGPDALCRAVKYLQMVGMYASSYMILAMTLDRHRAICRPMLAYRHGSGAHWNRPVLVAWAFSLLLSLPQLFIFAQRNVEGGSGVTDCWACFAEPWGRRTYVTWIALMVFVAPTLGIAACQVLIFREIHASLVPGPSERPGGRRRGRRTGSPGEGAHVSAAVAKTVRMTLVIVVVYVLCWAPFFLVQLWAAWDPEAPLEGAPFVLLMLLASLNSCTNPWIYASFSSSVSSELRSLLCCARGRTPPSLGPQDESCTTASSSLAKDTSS
Sequence of Vasopressin V1a receptor (Microtus ochrogaster) (Q9WTV9 whole entry, looked up): as the sequence (Q9WTV9 whole entry) above

On to `CS(=O)(=O)N1CCC(Oc2ccc(CC(=O)N3CCC(N4C(=O)CCc5ccccc54)CC3)c(O[11CH3])c2)CC1`, for which, in the data set with Brain [1], the Drug uptake entry is “Not Active”.

For `CS(=O)(=O)N1CCC(Oc2ccc(CC(=O)N3CCC(N4C(=O)CCc5ccccc54)CC3)c(OCCF)c2)CC1`, the inhibition constant Ki (commonly the dissociation constant of the complex between target and ligand, obtained from inhibition or displacement) amounted to 9.4 nM on Vasopressin V1a receptor [2], 8700 nM on Vasopressin V1a receptor [4], 16 nM on Oxytocin receptor and 1800 nM on Vasopressin V2 receptor. For the same compound, the logD (commonly lipophilicity at a set pH, counting ionised and neutral species) at 0.05 h in data set [3] is 2.02.

For `CS(=O)(=O)N1CCC(Oc2ccc(CC(=O)N3CCC(N4C(=O)CCc5ccccc54)CC3)c(OC/C=C\[125I])c2)CC1`, the Drug uptake is 0.67 %ID with Thyroid gland [5], 0.32 %ID with Thyroid gland [6], 0.05 %ID in the data set with Thyroid gland [8] and 0.2 %ID with Thyroid gland [9]. Besides, the Stability in data set [7] turned out to be 15%.

As for `COc1cc(OC2CCN(S(C)(=O)=O)CC2)ccc1CC(=O)N1CCC(N2C(=O)CCc3ccccc32)CC1`, the Ki worked out at 78 nM on Vasopressin V1a receptor [2], 4800 nM on Vasopressin V1a receptor [4], 28 nM on Oxytocin receptor and 3700 nM on Vasopressin V2 receptor. Moreover, the logD at 0.05 h in data set [3] was 2.25.

Regarding `CS(=O)(=O)N1CCC(Oc2ccc(CC(=O)N3CCC(N4C(=O)CCc5ccccc54)CC3)c(OC/C=C/I)c2)CC1`, the inhibitory constant (Ki) was found to be 1.7 nM at Vasopressin V1a receptor [2], 790 nM on Vasopressin V1a receptor [4], 10 nM on Oxytocin receptor and 1400 nM at Vasopressin V2 receptor. In data set [3], the logD at 0.05 h stood at 2.36.

As for `CS(=O)(=O)N1CCC(Oc2ccc(CC(=O)N3CCC(N4C(=O)CCc5ccccc54)CC3)c(OC/C=C\I)c2)CC1`, the Ki worked out at 16 nM at Vasopressin V1a receptor [2]; 530 nM at Vasopressin V1a receptor [4]; 5.7 nM at Oxytocin receptor; 580 nM at Vasopressin V2 receptor; 9600 nM on Vasopressin V1b receptor. The outcome in [10] was Active. The compound also registered a logD at 0.05 h in [3] of 2.18.

With `CS(=O)(=O)N1CCC(Oc2ccc(CC(=O)N3CCC(N4C(=O)CCc5ccccc54)CC3)c(OCC[18F])c2)CC1`, in the data set with Brain [11], the Drug uptake entry is recorded as “Active”.

`CS(=O)(=O)N1CCC(Oc2ccc(CC(=O)N3CCC(N4C(=O)CCc5ccccc54)CC3)c(O)c2)CC1` came in with a Ki on Oxytocin receptor of 78 nM.

Consider `CS(=O)(=O)N1CCC(Oc2ccc(CC(=O)N3CCC(N4C(=O)CCc5ccccc54)CC3)c(OC/C=C/[125I])c2)CC1`, for which the Drug uptake is reported as 1.05 %ID in the data set with Thyroid gland [5], 0.81 %ID in the data set with Thyroid gland [6], 0.19 %ID with Thyroid gland [8] and 0.53 %ID with Thyroid gland [9]. Besides, the Stability in [7] is listed as 15%.
